Laboratory results published in ChEMBL document CHEMBL1240350, “In vitro activity of CEM-101 against Streptococcus pneumoniae and Streptococcus pyogenes with defined macrolide resistance mechanisms” (Antimicrob Agents Chemother, 2010).
Converted amounts (≈) assume the structure as drawn.

Columns and labels:
[1] = test system: Streptococcus pyogenes; test: Antibacterial activity against macrolide-resistant Streptococcus pyogenes 237 harboring mutation in L4 ribosomal protein after 50 passages following overnight incubation by agar dilution method
[2] = test system: Streptococcus pyogenes; test: Antibacterial activity against macrolide-resistant Streptococcus pyogenes 2011 harboring mef(A) gene after 35 passages following overnight incubation by agar dilution method
[3] = test system: Streptococcus pneumoniae; test: Antibacterial activity against macrolide-resistant Streptococcus pneumoniae 3665 harboring mef(A) gene after 50 passages following overnight incubation by agar dilution method; type: functional
[4] = test system: Streptococcus pneumoniae; test: Antibacterial activity against macrolide-resistant Streptococcus pneumoniae 3665 harboring mef(A) gene after 26 passages and 10 compound-free subculturing by retest method; type: functional
[5] = test system: Streptococcus pneumoniae; test: Antibacterial activity against macrolide-susceptible Streptococcus pneumoniae 1077 after 29 passages following overnight incubation by agar dilution method; type: functional
[6] = test system: Streptococcus pneumoniae; test: Antibacterial activity against macrolide-susceptible Streptococcus pneumoniae 1077 after 15 passages and 10 compound-free subculturing by retest method; type: functional
[7] = test system: Streptococcus pneumoniae; test: Antibacterial activity against macrolide-resistant Streptococcus pneumoniae 3009 harboring mutation in 23S rRNA after 25 passages and 10 compound-free subculturing by retest method; type: functional
[8] = test system: Streptococcus pneumoniae; test: Antibacterial activity against macrolide-susceptible Streptococcus pneumoniae 1077 after 29 passages and 10 compound-free subculturing by retest method; type: functional
[9] = test system: Streptococcus pyogenes; test: Antibacterial activity against macrolide-susceptible Streptococcus pyogenes 2132 after 28 passages following overnight incubation by agar dilution method
[10] = test system: Streptococcus pneumoniae; test: Antibacterial activity against macrolide-susceptible Streptococcus pneumoniae 7127 harboring S20N mutation in L4 ribosomal protein and A105V mutation in L22 ribosomal protein after 29 passages following overnight incubation by agar dilution method; type: functional
[11] = test system: Streptococcus pneumoniae; test: Antibacterial activity against macrolide-resistant Streptococcus pneumoniae 1635 harboring erm(A) gene after 14 passages following overnight incubation by agar dilution method; type: functional
[12] = test system: Streptococcus pyogenes; test: Antibacterial activity against macrolide-susceptible Streptococcus pyogenes 2132 after 50 passages following overnight incubation by agar dilution method
[13] = test system: Streptococcus pneumoniae; test: Antibacterial activity against macrolide-resistant Streptococcus pneumoniae 3665 harboring mef(A) gene after 26 passages following overnight incubation by agar dilution method; type: functional
[14] = test system: Streptococcus pneumoniae; test: Antibacterial activity against macrolide-resistant Streptococcus pneumoniae 1635 harboring erm(A) gene after 49 passages following overnight incubation by agar dilution method; type: functional
[15] = test system: Streptococcus pneumoniae; test: Antibacterial activity against macrolide-resistant Streptococcus pneumoniae 2686 harboring mutation in L4 ribosomal protein after 14 passages following overnight incubation by agar dilution method; type: functional
[16] = test system: Streptococcus pneumoniae; test: Antibacterial activity against macrolide-resistant Streptococcus pneumoniae 2686 harboring mutation in L4 ribosomal protein after 50 passages following overnight incubation by agar dilution method; type: functional
[17] = test system: Streptococcus pneumoniae; test: Antibacterial activity against macrolide-resistant Streptococcus pneumoniae 3009 harboring mutation in 23S rRNA after 50 passages following overnight incubation by agar dilution method; type: functional
[18] = test system: Streptococcus pyogenes; test: Antibacterial activity against macrolide-resistant Streptococcus pyogenes 237 harboring mutation in L4 ribosomal protein after 43 passages following overnight incubation by agar dilution method
[19] = test system: Streptococcus pneumoniae; test: Antibacterial activity against macrolide-susceptible Streptococcus pneumoniae 1077 after 49 passages following overnight incubation by agar dilution method; type: functional
[20] = test system: Streptococcus pneumoniae; test: Antibacterial activity against macrolide-resistant Streptococcus pneumoniae 2686 harboring mutation in L4 ribosomal protein after 22 passages following overnight incubation by agar dilution method; type: functional
[21] = test system: Streptococcus pyogenes; test: Antibacterial activity against macrolide-resistant Streptococcus pyogenes 2094 harboring erm(A) gene after 43 passages following overnight incubation by agar dilution method
[22] = test system: Streptococcus pyogenes; test: Antibacterial activity against macrolide-resistant Streptococcus pyogenes 237 harboring mutation in L4 ribosomal protein after 20 passages following overnight incubation by agar dilution method
[23] = test system: Streptococcus pneumoniae; test: Antibacterial activity against macrolide-resistant Streptococcus pneumoniae 1635 harboring erm(A) gene after 32 passages following overnight incubation by agar dilution method; type: functional
[24] = test system: Streptococcus pneumoniae; test: Antibacterial activity against macrolide-resistant Streptococcus pneumoniae 1076 harboring erm(B) and mef(A) gene after 18 passages following overnight incubation by agar dilution method; type: functional
[25] = test system: Streptococcus pneumoniae; test: Antibacterial activity against macrolide-susceptible Streptococcus pneumoniae 1077 after 43 passages following overnight incubation by agar dilution method; type: functional
[26] = Tmax in human at 400 to 500 mg; details: in vivo
[27] = test system: Streptococcus pyogenes; test: Antibacterial activity against macrolide-resistant Streptococcus pyogenes 2368 harboring erm(B) gene after 18 passages following overnight incubation by agar dilution method
[28] = test system: Streptococcus pneumoniae; test: Antibacterial activity against macrolide-resistant Streptococcus pneumoniae 1635 harboring erm(A) gene after 14 passages and 10 compound-free subculturing by retest method; type: functional
Method in brief: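 Multistep selection by daily serial passage in subinhibitory drug concentrations. Medium was cation-adjusted Mueller-Hinton broth plus 5% lysed horse blood. Each day the next inoculum came from the tube 1–2 dilutions below the MIC whose turbidity matched the growth control, for up to 50 days. Clone MICs by CLSI macrodilution; identity to the parent confirmed by SmaI PFGE.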

[29] = Half life in human at 400 to 500 mg; details: in vivo
[30] = test system: Streptococcus pneumoniae; test: Antibacterial activity against macrolide-resistant Streptococcus pneumoniae 3665 harboring mef(A) gene after 14 passages following overnight incubation by agar dilution method; type: functional
[31] = test system: Streptococcus pneumoniae; test: Antibacterial activity against macrolide-resistant Streptococcus pneumoniae 24 harboring erm(B) gene after 14 passages following overnight incubation by agar dilution method; type: functional
[32] = test system: Streptococcus pneumoniae; test: Antibacterial activity against macrolide-resistant Streptococcus pneumoniae 3009 harboring mutation in 23S rRNA after 20 passages following overnight incubation by agar dilution method; type: functional
[33] = test system: Streptococcus pyogenes; test: Antibacterial activity against macrolide-resistant Streptococcus pyogenes 2094 harboring erm(A) gene after 22 passages following overnight incubation by agar dilution method
[34] = test system: Streptococcus pyogenes; test: Antibacterial activity against macrolide-resistant Streptococcus pyogenes 2368 harboring erm(B) gene after 6 passages following overnight incubation by agar dilution method
[35] = test system: Streptococcus pneumoniae; test: Antibacterial activity against macrolide-resistant Streptococcus pneumoniae 2686 harboring mutation in L4 ribosomal protein after 25 passages following overnight incubation by […]; type: functional
Method in brief: (§1)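 S. pneumoniae parental strains were passaged daily in subinhibitory drug concentrations in cation-adjusted Mueller-Hinton broth with 5% lysed horse blood. Each passage was seeded from the tube 1 to 2 dilutions below the MIC whose turbidity matched the growth control. MICs of resistant clones were measured by CLSI macrodilution. Parent and clone identity was confirmed by PFGE of SmaI-digested DNA.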

[36] = test system: Streptococcus pneumoniae; test: Antibacterial activity against macrolide-resistant Streptococcus pneumoniae 1635 harboring erm(A) gene after 50 passages following overnight incubation by […]; type: functional
Method in brief: as §1

[37] = test system: Streptococcus pneumoniae; test: Antibacterial activity against macrolide-susceptible Streptococcus pneumoniae 1077 after 15 passages following overnight incubation by […]; type: functional
Method in brief: as §1

[38] = Streptococcus pneumoniae, 1635, read-out: MIC

Structure (SMILES)	MIC [1] [µg/mL]	MIC [3] [µg/mL]	MIC [4] [µg/mL]	MIC [6] [µg/mL]	MIC [7] [µg/mL]	MIC [8] [µg/mL]	MIC [11] [µg/mL]	MIC [12] [µg/mL]	MIC [17] [µg/mL]	MIC [28] [µg/mL]	MIC [28, 38] [µg/mL]	MIC [30] [µg/mL]	MIC [31] [µg/mL]	other results
CC[C@H]1OC(=O)[C@H](C)[C@@H](O[C@H]2C[C@@](C)(OC)[C@@H](O)[C@H](C)O2)[C@H](C)[C@@H](O[C@@H]2O[C@H](C)C[C@H](N(C)C)[C@H]2O)[C@](C)(O)C[C@@H](C)CN(C)[C@H](C)[C@@H](O)[C@]1(C)O [AZITHROMYCIN]	8 (≈ 10.7 µM)	16 (≈ 21.4 µM)	8 (≈ 10.7 µM)	> 64	> 64	> 64	> 64	–	–	–	–	–	–	MIC [2]: 32 µg/mL (≈ 42.7 µM); MIC [5]: > 64 µg/mL; MIC [9]: 1 µg/mL (≈ 1.34 µM); MIC [10]: 0.5 µg/mL (≈ 0.668 µM)
CC[C@H]1OC(=O)[C@H](C)[C@@H](O[C@H]2C[C@@](C)(OC)[C@@H](O)[C@H](C)O2)[C@H](C)[C@@H](O[C@@H]2O[C@H](C)C[C@H](N(C)C)[C@H]2O)[C@](C)(OC)C[C@@H](C)C(=O)[C@H](C)[C@@H](O)[C@]1(C)O [CLARITHROMYCIN]	1 (≈ 1.34 µM)	–	8 (≈ 10.7 µM)	> 64	64 (≈ 85.6 µM)	> 64	–	0.016 (≈ 0.0214 µM)	–	–	–	–	–	MIC [13]: 16 µg/mL (≈ 21.4 µM); MIC [14]: > 64 µg/mL; MIC [15]: > 64 µg/mL
CCC[C@@H]1C[C@@H](C(=O)N[C@@H]([C@H]2O[C@H](SC)[C@H](O)[C@@H](O)[C@H]2O)[C@H](C)Cl)N(C)C1 [CLINDAMYCIN]	–	0.03 (≈ 0.0706 µM)	0.03 (≈ 0.0706 µM)	8 (≈ 18.8 µM)	1 (≈ 2.35 µM)	4 (≈ 9.41 µM)	> 64	0.06 (≈ 0.141 µM)	2 (≈ 4.71 µM)	–	–	–	–	MIC [16]: 0.125 µg/mL (≈ 0.294 µM); MIC [18]: 0.5 µg/mL (≈ 1.18 µM); MIC [19]: 4 µg/mL (≈ 9.41 µM)
CC[C@H]1OC(=O)[C@@](C)(F)C(=O)[C@H](C)[C@@H](O[C@@H]2O[C@H](C)C[C@H](N(C)C)[C@H]2O)[C@](C)(OC)C[C@@H](C)C(=O)[C@H](C)[C@H]2N(CCCCn3cc(-c4cccc(N)c4)nn3)C(=O)O[C@]12C [SOLITHROMYCIN]	–	–	0.06 (≈ 0.071 µM)	0.06 (≈ 0.071 µM)	0.03 (≈ 0.0355 µM)	0.03 (≈ 0.0355 µM)	–	0.016 (≈ 0.0189 µM)	–	0.004 (≈ 0.00473 µM)	0.004 (≈ 0.00473 µM)	0.5 (≈ 0.592 µM)	0.06 (≈ 0.071 µM)	MIC [20]: 0.5 µg/mL (≈ 0.592 µM); MIC [21]: 0.25 µg/mL (≈ 0.296 µM); MIC [22]: 0.25 µg/mL (≈ 0.296 µM); MIC [23]: 0.06 µg/mL (≈ 0.071 µM); MIC [24]: 32 µg/mL (≈ 37.9 µM); MIC [25]: 0.06 µg/mL (≈ 0.071 µM); Tmax [26]: 4 h; MIC [27]: 8 µg/mL (≈ 9.47 µM); half-life [29]: 5 h; MIC [32]: 0.25 µg/mL (≈ 0.296 µM)
CC[C@H]1OC(=O)[C@H](C)C(=O)[C@H](C)[C@@H](O[C@@H]2O[C@H](C)C[C@H](N(C)C)[C@H]2O)[C@](C)(OC)C[C@@H](C)C(=O)[C@H](C)[C@H]2N(CCCCn3cnc(-c4cccnc4)c3)C(=O)O[C@]12C [TELITHROMYCIN]	0.125 (≈ 0.154 µM)	–	0.06 (≈ 0.0739 µM)	0.25 (≈ 0.308 µM)	0.06 (≈ 0.0739 µM)	0.125 (≈ 0.154 µM)	–	0.03 (≈ 0.0369 µM)	0.03 (≈ 0.0369 µM)	0.008 (≈ 0.00985 µM)	0.004 (≈ 0.00493 µM)	2 (≈ 2.46 µM)	32 (≈ 39.4 µM)	MIC [33]: 0.25 µg/mL (≈ 0.308 µM); MIC [34]: > 64 µg/mL; MIC [35]: 0.5 µg/mL (≈ 0.616 µM); MIC [36]: 0.008 µg/mL (≈ 0.00985 µM); MIC [37]: 0.25 µg/mL (≈ 0.308 µM)
